What was measured:
Format in all cases: cell-based
[1] = molecular target: Nuclear receptor subfamily 4 group A member 2 (Homo sapiens) (UniProt P43354); experiment: Modulation of full length human Nurr1 expressed in SKNBE(2) cells co-transfected with luciferase reporter plasmid harboring NBRE response element assessed as increase in luciferase activity incubated for 18 hrs by luciferase reporter-gene assay; details: SKNBE2, filed as modulator
Method in brief: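 Transfection of SK-N-BE(2)-C cells (1:1 EMEM/F12, 10% FBS, 37°C, 5% CO2) used full-length Nurr1 alone (2 μg, no RXRα) with 3xNBRE- or 3xNurRE-luciferase reporter (6 μg) for 18 h. Cells were replated at 10,000/well for 4 h, then exposed to ligand or vehicle in quadruplicate for 18 h. Luminescence was expressed as fold over vehicle, as mean ± s.e.m. (n=4) from 2 independent experiments, one-way ANOVA against vehicle.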

[2] = molecular target: Nuclear receptor subfamily 4 group A member 2 (Homo sapiens) (UniProt P43354); experiment: Modulation of full length human Nurr1 expressed in HEK293T cells co-transfected with RXRalpha and luciferase reporter plasmid harboring NurRE response element assessed as increase in luciferase activity incubated for 18 hrs by luciferase reporter-gene assay; details: filed as modulator
Method in brief: (§1)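 Full-length Nurr1 plasmid, alone (2 μg) or 1 μg plus full-length RXRα (1 μg), cotransfected with 3xNBRE- or 3xNurRE-luciferase reporter (6 μg) using Lipofectamine 2000, 18 h. Cells replated at 10,000/well for 4 h. Four ligand concentrations, or vehicle (water, ethanol or DMSO), added in quadruplicate for 18 h. Luciferase read. Fold change vs vehicle, mean ± s.e.m., one-way ANOVA vs vehicle.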

[3] = molecular target: Nuclear receptor subfamily 4 group A member 2 (Homo sapiens) (UniProt P43354); experiment: Modulation of full length human Nurr1 expressed in HEK293T cells co-transfected with luciferase reporter plasmid harboring NurRE response element assessed as increase in luciferase activity incubated for 18 hrs by luciferase reporter-gene assay; details: filed as modulator; method in brief: as §1
[4] = molecular target: Nuclear receptor subfamily 4 group A member 2 (Homo sapiens) (UniProt P43354); experiment: Modulation of full length human Nurr1 expressed in HEK293T cells co-transfected with RXRalpha and luciferase reporter plasmid harboring NBRE response element assessed as increase in luciferase activity incubated for 18 hrs by luciferase reporter-gene assay; details: filed as modulator; method in brief: as §1
[5] = molecular target: Nuclear receptor subfamily 4 group A member 3 (Homo sapiens) (UniProt Q92570); experiment: Modulation of full length human NOR1 expressed in SK-N-BE(2) cells co-transfected with RXRalpha and luciferase reporter plasmid harboring NBRE response element assessed as increase in luciferase activity incubated for 18 by luciferase reporter gene assay; details: SKNBE2, filed as modulator, time 18.0 hrs
Method in brief: (§2)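 Cells seeded at 1.5 million per 10-cm dish. Next day they were transfected (Lipofectamine 2000) with full-length Nur77 or NOR-1 expression plasmid, either alone (2 μg) or 1 μg plus full-length RXRα (1 μg), and 3xNBRE- or 3xNurRE-luciferase reporter (6 μg), 18 h. Cells replated at 10,000/well, 4 h, then ligand dose response added in quadruplicate for 18 h. Luciferase luminescence read.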

[6] = molecular target: Nuclear receptor subfamily 4immunitygroup A member 1 (Homo sapiens) (UniProt P22736); experiment: Modulation of full length human Nur77 expressed in HEK293 cells co-transfected with luciferase reporter plasmid harboring NurRE response element assessed as increase in luciferase activity incubated for 18 hrs by luciferase reporter gene assay; details: filed as modulator; method in brief: as §2
[7] = molecular target: Nuclear receptor subfamily 4immunitygroup A member 1 (Homo sapiens) (UniProt P22736); experiment: Modulation of full length human Nur77 expressed in HEK293 cells co-transfected with RXRalpha and luciferase reporter plasmid harboring NBRE response element assessed as increase in luciferase activity incubated for 18 hrs by luciferase reporter gene assay; details: filed as modulator; method in brief: as §2
[8] = molecular target: Nuclear receptor subfamily 4immunitygroup A member 1 (Homo sapiens) (UniProt P22736); experiment: Modulation of full length human Nur77 expressed in HEK293 cells co-transfected with RXRalpha and luciferase reporter plasmid harboring NurRE response element assessed as increase in luciferase activity incubated for 18 hrs by luciferase reporter gene assay; details: filed as modulator; method in brief: as §2
[9] = molecular target: Nuclear receptor subfamily 4 group A member 3 (Homo sapiens) (UniProt Q92570); experiment: Modulation of full length human NOR1 expressed in HEK293 cells co-transfected with luciferase reporter plasmid harboring NBRE response element assessed as increase in luciferase activity incubated for 18 hrs by luciferase reporter gene assay; details: filed as modulator
Method in brief: (§3)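 Full-length NOR-1 plasmid was transfected via Lipofectamine 2000, either alone (2 μg) or at 1 μg with full-length RXRα (1 μg). It was paired with a 3xNBRE or 3xNurRE luciferase reporter (6 μg), 8 μg total DNA, for 18 h. Cells were replated at 10,000/well for 4 h, then given a full ligand dose response or vehicle in quadruplicate for 18 h. Luciferase was read; no EC50/IC50 was fitted.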

[10] = molecular target: Nuclear receptor subfamily 4 group A member 3 (Homo sapiens) (UniProt Q92570); experiment: Modulation of full length human NOR1 expressed in HEK293 cells co-transfected with luciferase reporter plasmid harboring NurRE response element assessed as increase in luciferase activity incubated for 18 hrs by luciferase reporter gene assay; details: filed as modulator; method in brief: as §3
[11] = molecular target: Nuclear receptor subfamily 4 group A member 3 (Homo sapiens) (UniProt Q92570); experiment: Modulation of full length human NOR1 expressed in HEK293T cells co-transfected with RXRalpha luciferase reporter plasmid harboring NBRE response element assessed as increase in luciferase activity incubated for 18 hrs by luciferase reporter gene assay; details: filed as modulator; method in brief: as §3
[12] = molecular target: Nuclear receptor subfamily 4 group A member 3 (Homo sapiens) (UniProt Q92570); experiment: Modulation of full length human NOR1 expressed in SK-N-BE(2) cells co-transfected with luciferase reporter plasmid harboring NBRE response element assessed as increase in luciferase activity incubated for 18 by luciferase reporter gene assay; details: SKNBE2, filed as modulator, time 18.0 hrs; method in brief: as §2
[13] = molecular target: Nuclear receptor subfamily 4immunitygroup A member 1 (Homo sapiens) (UniProt P22736); experiment: Modulation of full length human Nur77 expressed in SK-N-BE(2) cells co-transfected with RXRalpha and luciferase reporter plasmid harboring NurRE response element assessed as increase in luciferase activity incubated for 18 by luciferase reporter gene assay; details: SKNBE2, filed as modulator, time 18.0 hrs; method in brief: as §2
[14] = molecular target: Nuclear receptor subfamily 4immunitygroup A member 1 (Homo sapiens) (UniProt P22736); experiment: Modulation of full length human Nur77 expressed in SK-N-BE(2) cells co-transfected with luciferase reporter plasmid harboring NurRE response element assessed as increase in luciferase activity incubated for 18 by luciferase reporter gene assay; details: SKNBE2, filed as modulator, time 18.0 hrs; method in brief: as §2
[15] = molecular target: Nuclear receptor subfamily 4immunitygroup A member 1 (Homo sapiens) (UniProt P22736); experiment: Modulation of full length human Nur77 expressed in PC12 cells co-transfected with RXRalpha and luciferase reporter plasmid harboring NBRE response element assessed as increase in luciferase activity incubated for 18 by luciferase reporter gene assay; details: PC-12, filed as modulator, time 18.0 hrs; method in brief: as §2
[16] = molecular target: Nuclear receptor subfamily 4immunitygroup A member 1 (Homo sapiens) (UniProt P22736); experiment: Modulation of full length human Nur77 expressed in PC12 cells co-transfected with RXRalpha and luciferase reporter plasmid harboring NurRE response element assessed as increase in luciferase activity incubated for 18 by luciferase reporter gene assay; details: PC-12, filed as modulator, time 18.0 hrs; method in brief: as §2
[17] = molecular target: Nuclear receptor subfamily 4 group A member 3 (Homo sapiens) (UniProt Q92570); experiment: Modulation of full length human NOR1 expressed in PC12 cells co-transfected with luciferase reporter plasmid harboring NBRE response element assessed as increase in luciferase activity incubated for 18 by luciferase reporter gene assay; details: PC-12, filed as modulator, time 18.0 hrs; method in brief: as §3
[18] = molecular target: Nuclear receptor subfamily 4 group A member 3 (Homo sapiens) (UniProt Q92570); experiment: Modulation of full length human NOR1 expressed in PC12 cells co-transfected with luciferase reporter plasmid harboring NurRE response element assessed as increase in luciferase activity incubated for 18 by luciferase reporter gene assay; details: PC-12, filed as modulator, time 18.0 hrs; method in brief: as §3
[19] = molecular target: Nuclear receptor subfamily 4 group A member 3 (Homo sapiens) (UniProt Q92570); experiment: Modulation of full length human NOR1 expressed in PC12 cells co-transfected with RXRalpha and luciferase reporter plasmid harboring NBRE response element assessed as increase in luciferase activity incubated for 18 by luciferase reporter gene assay; details: PC-12, filed as modulator, time 18.0 hrs; method in brief: as §3
[20] = molecular target: Nuclear receptor subfamily 4 group A member 3 (Homo sapiens) (UniProt Q92570); experiment: Modulation of full length human NOR1 expressed in PC12 cells co-transfected with RXRalpha and luciferase reporter plasmid harboring NurRE response element assessed as increase in luciferase activity incubated for 18 by luciferase reporter gene assay; details: PC-12, filed as modulator, time 18.0 hrs; method in brief: as §3

Measured: Activity

Nuclear receptor subfamily 4 group A member 2 (Homo sapiens), sequence (P43354 whole entry): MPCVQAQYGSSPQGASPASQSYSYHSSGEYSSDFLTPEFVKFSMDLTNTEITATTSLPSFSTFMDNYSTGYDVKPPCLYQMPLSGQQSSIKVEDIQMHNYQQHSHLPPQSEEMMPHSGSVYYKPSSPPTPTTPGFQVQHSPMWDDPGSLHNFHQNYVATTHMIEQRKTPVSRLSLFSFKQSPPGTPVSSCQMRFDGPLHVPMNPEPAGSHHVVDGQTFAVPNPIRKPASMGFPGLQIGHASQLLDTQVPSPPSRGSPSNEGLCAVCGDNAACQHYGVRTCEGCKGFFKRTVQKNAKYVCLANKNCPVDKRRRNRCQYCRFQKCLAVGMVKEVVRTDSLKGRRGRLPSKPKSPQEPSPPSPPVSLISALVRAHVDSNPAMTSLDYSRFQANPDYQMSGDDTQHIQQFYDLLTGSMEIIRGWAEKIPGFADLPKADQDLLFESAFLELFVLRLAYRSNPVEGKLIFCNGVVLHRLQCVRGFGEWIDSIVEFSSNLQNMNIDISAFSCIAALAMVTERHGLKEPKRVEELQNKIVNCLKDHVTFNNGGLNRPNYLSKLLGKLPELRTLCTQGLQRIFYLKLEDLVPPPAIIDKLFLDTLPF
Nuclear receptor subfamily 4immunitygroup A member 1 (Homo sapiens), sequence (P22736 whole entry): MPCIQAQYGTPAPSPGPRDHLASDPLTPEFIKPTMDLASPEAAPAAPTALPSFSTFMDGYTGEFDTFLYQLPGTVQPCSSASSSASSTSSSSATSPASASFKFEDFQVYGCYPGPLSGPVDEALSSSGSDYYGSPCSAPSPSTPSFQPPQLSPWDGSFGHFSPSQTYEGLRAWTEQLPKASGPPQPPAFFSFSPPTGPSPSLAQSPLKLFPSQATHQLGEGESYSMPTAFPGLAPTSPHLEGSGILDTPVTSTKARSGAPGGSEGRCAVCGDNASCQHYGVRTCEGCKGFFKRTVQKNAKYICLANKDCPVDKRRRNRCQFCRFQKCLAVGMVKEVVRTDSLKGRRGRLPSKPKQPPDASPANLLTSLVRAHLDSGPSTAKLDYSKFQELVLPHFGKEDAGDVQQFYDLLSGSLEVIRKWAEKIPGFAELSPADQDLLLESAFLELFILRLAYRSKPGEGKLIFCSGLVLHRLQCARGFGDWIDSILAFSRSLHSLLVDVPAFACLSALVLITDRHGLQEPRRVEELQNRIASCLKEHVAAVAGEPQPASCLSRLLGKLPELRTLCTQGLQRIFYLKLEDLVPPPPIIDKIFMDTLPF
Nuclear receptor subfamily 4 group A member 3 (Homo sapiens), sequence (Q92570 whole entry): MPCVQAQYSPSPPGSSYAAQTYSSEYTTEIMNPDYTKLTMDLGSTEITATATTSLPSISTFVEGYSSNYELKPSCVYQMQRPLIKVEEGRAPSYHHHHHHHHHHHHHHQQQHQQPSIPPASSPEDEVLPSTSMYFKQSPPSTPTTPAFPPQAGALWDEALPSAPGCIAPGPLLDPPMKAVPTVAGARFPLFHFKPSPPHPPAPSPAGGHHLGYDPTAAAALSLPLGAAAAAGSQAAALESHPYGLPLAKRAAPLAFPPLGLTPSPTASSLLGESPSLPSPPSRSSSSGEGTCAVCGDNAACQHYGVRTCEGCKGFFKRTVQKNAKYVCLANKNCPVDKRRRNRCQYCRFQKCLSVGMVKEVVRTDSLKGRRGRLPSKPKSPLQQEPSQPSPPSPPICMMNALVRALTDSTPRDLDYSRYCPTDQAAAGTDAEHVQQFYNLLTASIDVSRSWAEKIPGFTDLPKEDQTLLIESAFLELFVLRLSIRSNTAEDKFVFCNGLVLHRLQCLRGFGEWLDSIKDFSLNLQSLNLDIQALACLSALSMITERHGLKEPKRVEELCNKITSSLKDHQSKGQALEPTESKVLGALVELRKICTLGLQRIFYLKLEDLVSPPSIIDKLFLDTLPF

CCN(CC)CCCC(C)Nc1ccnc2cc(Cl)ccc12 (stereo not given) [CHLOROQUINE]
active: [1] Dose-Dependent Effect | [2] Dose-Dependent Effect | [3] Dose-Dependent Effect | [4] Dose-Dependent Effect | [5] Dose-Dependent Effect | [6] Dose-Dependent Effect | [7] Dose-Dependent Effect | [8] Dose-Dependent Effect | [9] Dose-Dependent Effect | [10] Dose-Dependent Effect | [11] Dose-Dependent Effect | [12] Dose-Dependent Effect | [13] Dose-Dependent Effect | [14] Dose-Dependent Effect | [15] Dose-Dependent Effect | [16] Dose-Dependent Effect | [17] Dose-Dependent Effect | [18] Dose-Dependent Effect | [19] Dose-Dependent Effect | [20] Dose-Dependent Effect

CCCCCCCC(=O)c1c(O)cc(O)cc1CC(=O)OCC [CYTOSPORONE B]
active: [1] Dose-Dependent Effect | [2] Dose-Dependent Effect | [3] Dose-Dependent Effect | [4] Dose-Dependent Effect | [5] Dose-Dependent Effect | [6] Dose-Dependent Effect | [7] Dose-Dependent Effect | [8] Dose-Dependent Effect | [9] Dose-Dependent Effect | [10] Dose-Dependent Effect | [11] Dose-Dependent Effect | [12] Dose-Dependent Effect | [13] Dose-Dependent Effect | [14] Dose-Dependent Effect | [15] Dose-Dependent Effect | [16] Dose-Dependent Effect | [17] Dose-Dependent Effect | [18] Dose-Dependent Effect | [19] Dose-Dependent Effect | [20] Dose-Dependent Effect

CCN(CC)Cc1cc(Nc2ccnc3cc(Cl)ccc23)ccc1O [AMODIAQUINE]
active: [1] Dose-Dependent Effect | [2] Dose-Dependent Effect | [3] Dose-Dependent Effect | [4] Dose-Dependent Effect | [5] Dose-Dependent Effect | [6] Dose-Dependent Effect | [7] Dose-Dependent Effect | [8] Dose-Dependent Effect | [9] Dose-Dependent Effect | [10] Dose-Dependent Effect | [11] Dose-Dependent Effect | [12] Dose-Dependent Effect | [13] Dose-Dependent Effect | [14] Dose-Dependent Effect | [15] Dose-Dependent Effect | [16] Dose-Dependent Effect | [17] Dose-Dependent Effect | [18] Dose-Dependent Effect | [19] Dose-Dependent Effect | [20] Dose-Dependent Effect
